In ChEMBL document CHEMBL1806480, “New condensed pyrroles of potential biological interest syntheses and structure-activity relationship studies” (2011):
Values after ≈ are worked out from the molar mass of the structure shown. Active and inactive are the calls of the source. The calls are words filed in the database; no cut-off is given here.

How the values were obtained:
Rattus norvegicus [1] = test: Antiinflammatory activity in male Sprague-Dawley rat assessed as inhibition of carrageenan-induced rat paw edema dosed subcutaneously equimolar to 70 mg/kg, sc ibuprofen administered 1 hr before carrageenan challenge measured 1 hr post carrageenan challenge relative to control; format: functional; conditions: route subcutaneous
In short: (§1)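 Male Sprague-Dawley rats, 150–170 g, 5 per group. Compounds were given subcutaneously in DMSO at doses equimolar to the reference. One hour later, 0.1 mL of 1% carrageenan was injected subplantar into the right hind paw. Right-minus-left paw volume was read by water plethysmometer at 1, 2, 3 and 4 h. %inhibition = (1 − swelling treated/swelling control) × 100. Controls received DMSO s.c. Mean ± SE reported.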

Rattus norvegicus [2] = test: Antiinflammatory activity in male Sprague-Dawley rats assessed as inhibition of carrageenan-induced rat paw edema dosed subcutaneously equimolar to 70 mg/kg, sc ibuprofen administered 1 hr before carrageenan challenge measured 2 hrs post carrageenan challenge relative to control; format: functional; conditions: route subcutaneous; in short: as §1
Rattus norvegicus [3] = test: Antiinflammatory activity in male Sprague-Dawley rats assessed as inhibition of carrageenan-induced rat paw edema dosed subcutaneously equimolar to 70 mg/kg, sc ibuprofen administered 1 hr before carrageenan challenge measured 3 hrs post carrageenan challenge relative to control; format: functional; conditions: route subcutaneous; in short: as §1
Rattus norvegicus [4] = test: Antiinflammatory activity in male Sprague-Dawley rats assessed as inhibition of carrageenan-induced rat paw edema dosed subcutaneously equimolar to 70 mg/kg, sc ibuprofen administered 1 hr before carrageenan challenge measured 4 hrs post carrageenan challenge relative to control; format: functional; conditions: route subcutaneous; in short: as §1
Bacillus subtilis [5] = test: Antimicrobial activity against Bacillus subtilis ATCC 6633 after 24 hrs by microdilution technique; format: functional; conditions: for MIC: ATCC 6633, 24 h
In short: (§2)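 MIC by microdilution per NCCLS 1997 guidelines. Bacteria were subcultured overnight on Mueller-Hinton agar at 37 °C and passaged at least twice. Compounds were serially two-fold diluted in DMSO from 1024 to 16, mixed with nutrient agar, and inoculated. Incubation was 37 °C in a humid chamber for 24 h. MIC = lowest concentration completely inhibiting macroscopic growth. DMSO, organism-only and medium-only wells served as controls.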

Bacillus subtilis [6] = test: Antimicrobial activity against Bacillus subtilis ATCC 6633 at 20 to 30 ug/ml after 24 hrs by disk diffusion method; format: functional, organism-based
In short: (§3)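 Disc diffusion per Bauer et al. Inhibition zones were recorded. DMSO served as the solvent control. Amoxicillin and fluconazole served as reference agents.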

Staphylococcus aureus [7] = test: Antimicrobial activity against Staphylococcus aureus ATCC 29213 at 20 to 30 ug/ml after 24 hrs by disk diffusion method; format: functional, organism-based; in short: as §3
Escherichia coli [8] = test: Antimicrobial activity against Escherichia coli ATCC 25922 at 20 to 30 ug/ml after 24 hrs by disk diffusion method; format: functional, organism-based; in short: as §3
Pseudomonas aeruginosa [9] = test: Antimicrobial activity against Pseudomonas aeruginosa ATCC […] at 20 to 30 ug/ml after 24 hrs by disk diffusion method; format: functional, organism-based; in short: as §3
Candida albicans = test: Antimicrobial activity against Candida albicans ATCC 10231 at 20 to 30 ug/ml after 24 hrs by disk diffusion method; format: functional, organism-based; in short: as §3
Mycolicibacterium phlei = test: Antimicrobial activity against Mycobacterium phlei ATCC 10142 at 20 to 30 ug/ml after 24 hrs by disk diffusion method; format: functional, organism-based
Staphylococcus aureus [10] = test: Antimicrobial activity against Staphylococcus aureus ATCC 29213 after 24 hrs by microdilution technique; format: functional; conditions: ATCC 29213, 24 h; in short: as §2
Escherichia coli [11] = test: Antimicrobial activity against Escherichia coli ATCC 25922 after 24 hrs by microdilution technique; format: functional; conditions: ATCC 25922, 24 h
In short: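 MIC by two-fold serial microdilution on Mueller-Hinton agar per NCCLS 1997. Compounds were dissolved in DMSO at 1024, 512, 256, 128, 64, 32 and 16 […] and mixed with sterile nutrient agar, then inoculated with bacteria subcultured overnight at 37 °C on MHA (passaged at least twice). Incubation was 37 °C in a humid chamber and endpoints were read at 24 h. MIC is the lowest concentration completely inhibiting macroscopic growth. DMSO, organism-only and medium-only wells served as controls.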

Pseudomonas aeruginosa [12] = test: Antimicrobial activity against Pseudomonas aeruginosa ATCC […] after 24 hrs by microdilution technique; format: functional; in short: as §2

Compound | inhibition in vivo (Rattus norvegicus [1]) [%] | inhibition in vivo (Rattus norvegicus [2]) [%] | inhibition in vivo (Rattus norvegicus [3]) [%] | inhibition in vivo (Rattus norvegicus [4]) [%] | MIC (Bacillus subtilis [5]) [µg/mL] | Activity (Bacillus subtilis [6]) | Activity (Staphylococcus aureus [7]) | Activity (Escherichia coli [8]) | Activity (Pseudomonas aeruginosa [9]) | Activity (Candida albicans) | Activity (Mycolicibacterium phlei) | inhibition in vivo at 70 mg/kg (Rattus norvegicus [2]; dose equimolar to 70 mg/kg ibuprofen) [%] | MIC (Staphylococcus aureus [10]) [µg/mL] | MIC (Escherichia coli [11]) [µg/mL] | MIC (Pseudomonas aeruginosa [12]) [µg/mL] | Activity (Bacillus subtilis [5])
Cc1c(-n2c(N)c(C#N)c(-c3ccccc3)c2-c2ccccc2)n(C)n(-c2ccccc2)c1=O | 9.5 | 36.5 | 62.6 | 64.7 | 512 (≈ 1150 µM) | – | – | – | – | – | – | – | – | – | – | –
Cc1c(-n2c(-c3ccccc3)c(-c3ccccc3)c3c2ncn2ncnc32)n(C)n(-c2ccccc2)c1=O | 1.73 | 4.92 | 9.9 | 28.7 | – | – | – | – | – | – | – | – | – | – | – | –
Cc1c(-n2c(-c3ccccc3)c(-c3ccccc3)c3c2ncn2nnnc32)n(C)n(-c2ccccc2)c1=O | – | – | – | – | – | inactive | inactive | inactive | inactive | inactive | inactive | – | – | – | – | –
Cc1c(-n2c(-c3ccccc3)c(-c3ccccc3)c3c(Nc4ccccc4)ncnc32)n(C)n(-c2ccccc2)c1=O | 1.99 | 5.11 | 13 | 27.9 | – | – | – | – | – | – | – | – | – | – | – | –
Cc1c(-n2c(-c3ccccc3)c(-c3ccccc3)c3c(=O)[nH]cnc32)n(C)n(-c2ccccc2)c1=O | 63 | 60.6 | 60 | 27.1 | 256 (≈ 541 µM) | inactive | inactive | inactive | inactive | inactive | inactive | – | – | – | – | –
CC(C)Cc1ccc(C(C)C(=O)O)cc1 (stereo not drawn) [IBUPROFEN] | 6.08 | – | 60.7 | 69.5 | – | – | – | – | – | – | – | 45 | – | – | – | –
Cc1c(-n2c(-c3ccccc3)c(-c3ccccc3)c3c(=S)[nH]cnc32)n(C)n(-c2ccccc2)c1=O | 0 | 0 | 73.3 | 64.3 | – | inactive | inactive | inactive | inactive | inactive | inactive | – | – | – | – | –
Cc1c(-n2c(-c3ccccc3)c(-c3ccccc3)c3c(NN)ncnc32)n(C)n(-c2ccccc2)c1=O | 43.7 | 46.1 | 65.1 | 54 | – | – | – | – | – | – | – | – | – | – | – | –
Cc1ccccc1Nc1ncnc2c1c(-c1ccccc1)c(-c1ccccc1)n2-c1c(C)c(=O)n(-c2ccccc2)n1C | 1.95 | 5.17 | 13.3 | 28 | – | – | – | – | – | – | – | – | – | – | – | –
Cc1c(-n2c(-c3ccccc3)c(-c3ccccc3)c3c(=N)[nH]cnc32)n(C)n(-c2ccccc2)c1=O | 0.89 | 2.35 | 11.4 | 27.5 | 512 (≈ 1080 µM) | – | – | – | – | – | – | – | – | – | – | –
Cc1c(-n2c(-c3ccccc3)c(-c3ccccc3)c3c(N/N=C/c4ccccc4)ncnc32)n(C)n(-c2ccccc2)c1=O | 47.8 | 59.6 | 90.8 | 48.4 | – | – | – | – | – | – | – | – | – | – | – | –
CC(=O)Nc1c(C#N)c(-c2ccccc2)c(-c2ccccc2)n1-c1c(C)c(=O)n(-c2ccccc2)n1C | 1.73 | 3.07 | 66.5 | 46.4 | 256 (≈ 525 µM) | – | – | – | – | – | – | – | 256 (≈ 525 µM) | – | – | –
CC1(C)S[C@@H]2[C@H](NC(=O)[C@H](N)c3ccc(O)cc3)C(=O)N2[C@H]1C(=O)O [AMOXICILLIN] | – | – | – | – | 64 (≈ 175 µM) | – | – | – | – | – | – | – | 1 (≈ 2.74 µM) | 256 (≈ 701 µM) | 64 (≈ 175 µM) | –
CCO/C=N/c1c(C#N)c(-c2ccccc2)c(-c2ccccc2)n1-c1c(C)c(=O)n(-c2ccccc2)n1C | – | – | – | – | – | inactive | inactive | inactive | inactive | inactive | inactive | – | – | – | – | –
Cc1nc2c(c(-c3ccccc3)c(-c3ccccc3)n2-c2c(C)c(=O)n(-c3ccccc3)n2C)c(=O)[nH]1 | 2.16 | 5.37 | 13.2 | 27.6 | – | – | – | – | – | – | – | – | – | – | – | Active
Cc1c(-n2c(-c3ccccc3)c(-c3ccccc3)c3c(Cl)ncnc32)n(C)n(-c2ccccc2)c1=O | – | – | – | – | – | inactive | inactive | inactive | inactive | inactive | inactive | – | – | – | – | –
Cc1c(-n2c(N)c(C(N)=O)c(-c3ccccc3)c2-c2ccccc2)n(C)n(-c2ccccc2)c1=O | 19.1 | 26.1 | 47.8 | 62.5 | – | inactive | inactive | inactive | inactive | inactive | inactive | – | – | – | – | –
